Here are results for 30 compounds from ChEMBL document CHEMBL1221348, “1,2,3-triazole analogs of combretastatin A-4 as potential microtubule-binding agents” (Bioorg Med Chem, 2010).

Assay [1] deals with K562. Description: Cytotoxicity against human K562 cells after 5 days by MTT assay. The assay is classed as functional, cell-based. The settings on record: K562, 120 h. Put shortly:
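K562 human chronic myelogenous leukemia cells were grown in antibiotic-free RPMI with 10% v/v FCS and plated at 40,000 cells/mL. Drug was dissolved in DMSO and serially diluted in medium, with a drug-free control. Plates were incubated 5 days at 37 °C in 5% CO2. MTT was added for 3 h and the formazan dissolved in DMSO. OD was read at 540 and 690 nm to derive the growth-inhibitory dose.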
Background: Formazan colour is commonly taken as a measure of viable cells.

Assay [2] deals with Tubulin (Sus scrofa, UniProt P02554+P02550). Description: Inhibition of pig tubulin polymerization. Format: protein assay. The essentials:
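Porcine brain tubulin (11 mg/mL stock) was used in Mes buffer (0.1 M Mes, 1 mM EGTA, 0.5 mM MgCl2, pH 6.6) with GTP (5 mM stock) and drug in DMSO. The plate was prechilled 30 min at 4 °C. Absorbance at 350 nm was recorded at ambient temperature for 60 min against buffer+drug blanks. IC50 was taken graphically as percent of untreated control assembly.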

The term IC50 denotes the concentration needed to halve the response being measured. A low value points to greater potency. For `COc1ccc(Cn2nncc2-c2cc(OC)c(OC)c(OC)c2)cc1`, in assay [1], it took 8.66 µM to reach half-maximal inhibition (IC50).

On to `COc1ccc(Cn2nncc2-c2cc(OC)c(OC)c(OC)c2)cc1Br`, for which the IC50 in assay [1] is greater than 10 µM.

Turning to `COc1ccc(Cn2nncc2-c2cc(OC)c(OC)c(OC)c2)cc1O`, in assay [1], 1.83 µM corresponded to half-maximal inhibition (IC50).

`COc1ccc(Cn2nncc2-c2cc(OC)c(OC)c(OC)c2)cc1[N+](=O)[O-]` yielded an IC50 in assay [1] greater than 10 µM.

For `COc1ccc(Cn2nncc2-c2cc(OC)c(OC)c(OC)c2)cc1N`, the IC50 in assay [1] is 0.73 µM; in assay [2], greater than 20 µM.

Consider `COc1ccc(-c2cnnn2Cc2cc(OC)c(OC)c(OC)c2)cc1`, for which, in assay [1], the IC50 stood at 5.56 µM.

`COc1ccc(-c2cnnn2Cc2cc(OC)c(OC)c(OC)c2)cc1Br` displayed an IC50 in assay [1] greater than 10 µM.

Take `COc1ccc(-c2cnnn2Cc2cc(OC)c(OC)c(OC)c2)cc1O`: in assay [1], the IC50 is 0.53 µM.

As for `COc1ccc(-c2cnnn2Cc2cc(OC)c(OC)c(OC)c2)cc1[N+](=O)[O-]`, the IC50 in assay [1] is greater than 10 µM.

With `COc1ccc(-c2cnnn2Cc2cc(OC)c(OC)c(OC)c2)cc1N`, the figures for the IC50 in assay [1] and in assay [2] were 0.38 µM and greater than 20 µM, respectively.

Compound `COc1ccc(-n2cc(-c3cc(OC)c(OC)c(OC)c3)nn2)cc1Br` had a concentration for half-maximal inhibition (IC50) in assay [1] greater than 10 µM.

In assay [1], `COc1ccc(-n2cc(-c3cc(OC)c(OC)c(OC)c3)nn2)cc1[N+](=O)[O-]` yielded a half-maximal inhibitory concentration (IC50) greater than 10 µM.

On to `COc1ccc(-n2cc(-c3cc(OC)c(OC)c(OC)c3)nn2)cc1N`, for which, in assay [1], the 50% inhibitory concentration (IC50) was greater than 10 µM.

For the compound `COc1ccc(-c2cn(-c3cc(OC)c(OC)c(OC)c3)nn2)cc1Br`, in assay [1], the concentration for half-maximal inhibition (IC50) is greater than 10 µM.

In turn, `COc1ccc(Cn2cc(-c3cc(OC)c(OC)c(OC)c3)nn2)cc1` returned an IC50 in assay [1] greater than 10 µM.

On to `COc1ccc(Cn2cc(-c3cc(OC)c(OC)c(OC)c3)nn2)cc1Br`, for which the IC50 in assay [1] is greater than 10 µM.

Regarding `COc1ccc(Cn2cc(-c3cc(OC)c(OC)c(OC)c3)nn2)cc1O`, the concentration for half-maximal inhibition (IC50) in assay [1] is greater than 10 µM.

On to `COc1ccc(Cn2cc(-c3cc(OC)c(OC)c(OC)c3)nn2)cc1[N+](=O)[O-]`, for which the IC50 in assay [1] is greater than 10 µM.

Turning to `COc1ccc(Cn2cc(-c3cc(OC)c(OC)c(OC)c3)nn2)cc1N`, in assay [1], the IC50 was greater than 10 µM.

In assay [1], `COc1ccc(-c2cn(Cc3cc(OC)c(OC)c(OC)c3)nn2)cc1` showed a half-inhibitory concentration (IC50) greater than 10 µM.

Consider `COc1ccc(-c2cn(Cc3cc(OC)c(OC)c(OC)c3)nn2)cc1Br`, for which, in assay [1], the half-inhibitory concentration (IC50) is greater than 10 µM.

Compound `COc1ccc(-c2cn(Cc3cc(OC)c(OC)c(OC)c3)nn2)cc1O` returned a concentration for half-maximal inhibition (IC50) in assay [1] greater than 10 µM.

Compound `COc1ccc(-c2cn(Cc3cc(OC)c(OC)c(OC)c3)nn2)cc1[N+](=O)[O-]` came in with an IC50 in assay [1] greater than 10 µM.

The compound `COc1ccc(-c2cn(Cc3cc(OC)c(OC)c(OC)c3)nn2)cc1N` returned a concentration for half-maximal inhibition (IC50) in assay [1] greater than 10 µM.

For the compound `COc1ccc(-c2cn(-c3cc(OC)c(OC)c(OC)c3)nn2)cc1`, the concentration for half-maximal inhibition (IC50) in assay [1] was greater than 10 µM.

`COc1ccc(-n2cc(-c3cc(OC)c(OC)c(OC)c3)nn2)cc1` showed an IC50 in assay [1] greater than 10 µM.

Consider `COc1ccc(-n2cc(-c3cc(OC)c(OC)c(OC)c3)nn2)cc1O`, for which the results for the IC50 in assay [1] and in assay [2] were 3.2 µM and greater than 20 µM, respectively.

In the case of `COc1ccc(-c2cn(-c3cc(OC)c(OC)c(OC)c3)nn2)cc1O`, the IC50 in assay [1] was greater than 10 µM.

In assay [1], `COc1ccc(-c2cn(-c3cc(OC)c(OC)c(OC)c3)nn2)cc1[N+](=O)[O-]` gave an IC50 greater than 10 µM.

As for `COc1ccc(-c2cn(-c3cc(OC)c(OC)c(OC)c3)nn2)cc1N`, the half-inhibitory concentration (IC50) in assay [2] was greater than 20 µM.
